Reference: ChEMBL document CHEMBL4385606, “3,5,7-Substituted Pyrazolo[4,3- d]pyrimidine Inhibitors of Cyclin-Dependent Kinases and Their Evaluation in Lymphoma Models” (J Med Chem, 2019)
Active and inactive are the calls of the source. The calls are words filed in the database; no cut-off is given here.

Tests used:
[1] = target: Cyclin-dependent kinase 4/cyclin D1 (Homo sapiens, UniProt P11802); assay: Inhibition of recombinant human N-terminal GST-fused CDK4 (S4 to E303 residues)/cyclin D1 (Q4 to I295 residues) expressed in baculovirus infected Sf9 insect cells using RPPTLSPIPHIPR as substrate measured in presence of [gamma-33P]ATP
Cyclin-dependent kinase 4/cyclin D1, sequence (P11802 whole entry, the tested form may be a part): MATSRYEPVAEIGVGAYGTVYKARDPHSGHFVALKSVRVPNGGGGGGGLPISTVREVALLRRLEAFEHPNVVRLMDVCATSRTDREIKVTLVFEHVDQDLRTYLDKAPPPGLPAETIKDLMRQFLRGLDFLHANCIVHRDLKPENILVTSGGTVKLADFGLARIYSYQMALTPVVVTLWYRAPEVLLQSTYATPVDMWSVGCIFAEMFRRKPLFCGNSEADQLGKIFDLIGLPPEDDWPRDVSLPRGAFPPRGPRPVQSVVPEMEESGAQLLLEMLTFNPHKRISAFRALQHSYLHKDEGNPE
Cyclin-dependent kinase 4/cyclin D1, sequence (P24385 whole entry, further chain, the tested form may be a part): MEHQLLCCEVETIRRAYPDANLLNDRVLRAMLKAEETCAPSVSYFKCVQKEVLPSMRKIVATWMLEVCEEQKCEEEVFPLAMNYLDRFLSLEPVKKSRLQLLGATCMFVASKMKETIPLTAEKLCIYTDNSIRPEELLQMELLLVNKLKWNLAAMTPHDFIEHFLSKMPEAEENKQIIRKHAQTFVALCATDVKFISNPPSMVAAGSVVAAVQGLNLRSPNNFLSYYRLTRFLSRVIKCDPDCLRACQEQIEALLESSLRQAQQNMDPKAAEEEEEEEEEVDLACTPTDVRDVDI
Procedure, shortened: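 CDK/cyclin complexes tested in triplicate at minimum; IC50 values reported from those replicate determinations.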

[2] = target: T1, Serine/threonine-protein kinase Chk2 (Homo sapiens, UniProt O96017); assay: Inhibition of CHK2 (unknown origin) assessed as residual activity at 1 uM relative to control
T1 sequence (O96017 whole entry): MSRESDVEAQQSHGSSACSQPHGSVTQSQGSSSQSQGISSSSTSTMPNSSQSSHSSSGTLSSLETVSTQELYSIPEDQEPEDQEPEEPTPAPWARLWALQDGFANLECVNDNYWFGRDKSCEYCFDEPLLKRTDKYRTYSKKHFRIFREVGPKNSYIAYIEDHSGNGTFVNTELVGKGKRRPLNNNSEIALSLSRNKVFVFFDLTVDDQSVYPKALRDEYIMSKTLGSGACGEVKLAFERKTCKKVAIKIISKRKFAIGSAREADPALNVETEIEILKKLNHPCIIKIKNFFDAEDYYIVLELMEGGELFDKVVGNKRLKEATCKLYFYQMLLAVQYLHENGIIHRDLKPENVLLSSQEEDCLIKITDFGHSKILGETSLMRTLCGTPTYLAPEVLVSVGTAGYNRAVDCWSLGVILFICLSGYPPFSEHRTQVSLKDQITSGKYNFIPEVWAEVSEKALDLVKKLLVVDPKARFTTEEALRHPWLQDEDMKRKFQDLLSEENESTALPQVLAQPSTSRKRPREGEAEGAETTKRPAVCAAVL
Procedure, shortened: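 Single-concentration screen at 1 µM across a panel of 50 protein kinases sampling the human kinome; read-out is residual kinase activity (%).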

[3] = target: T1, Serine/threonine-protein kinase Chk2; assay: Inhibition of CHK2 (unknown origin)
[4] = Antiproliferative activity against human HBL1 cells assessed as growth inhibition measured after 72 hrs by calcein AM dye-based fluorescence assay; assay type: functional, cell-based; conditions: HBL1, 72 h
Procedure, shortened: (§1)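 Cells exposed in triplicate to six concentrations for 72 h; calcein AM added for 1 h, live-cell fluorescence read at 485/538 nm (ex/em). GI50 taken from dose-response curves.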

K562 = assay: Antiproliferative activity against human K562 cells assessed as growth inhibition measured after 72 hrs by calcein AM dye-based fluorescence assay; assay type: functional, cell-based; conditions: K562, 72 h; procedure, shortened: as §1
HeLa = assay: Antiproliferative activity against human HeLa cells assessed as growth inhibition measured after 72 hrs by calcein AM dye-based fluorescence assay; assay type: functional, cell-based; procedure, shortened: as §1
Homo sapiens [5] = species on record: Homo sapiens; assay: Induction of apoptosis in human Mino cells assessed as reduction in MCL1 expression at 1.5 to 12.5 nM after 24 hrs by immunoblotting analysis; assay type: functional, cell-based
Procedure, shortened: (§2)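 Lymphoma cell lines were cultured as the providers instruct and exposed to compound at several doses or for several times. Lysates were run on SDS-PAGE and blotted to nitrocellulose. Blots were blocked, incubated overnight with primary antibodies diluted in PBS with 5% milk and 0.1% Tween 20, then with peroxidase-conjugated secondaries, and detected by chemiluminescence on a CCD camera.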

[6] = target: Cyclin-dependent kinase 2 (Homo sapiens) (UniProt P24941); assay: Inhibition of CDK2 in human Mino cells assessed as decrease in phosphorylation of Rb at Ser 608 residue at 12.5 nM by immunoblotting analysis; assay type: cell-based; conditions: TDE = time-dependent effect
Procedure, shortened: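 MINO lymphoma cells were treated at 12.5 nM, with time points over 24 h. Lysates were separated by SDS-PAGE and blotted to nitrocellulose. Phospho-RNA polymerase II CTD (Ser2, Ser5) and phospho-Rb (Ser608, Ser780) were probed with primary antibodies overnight and peroxidase-conjugated secondaries. Detection was by chemiluminescence on a CCD camera.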

Mus musculus [7] = assay: Ex vivo antitumor activity against patient derived VFN-M1 cells xenografted NSG mouse assessed as down regulation of XIAP expression at 10 mg/kg, iv measured after 24 hrs by immunoblotting analysis; assay type: functional, organism-based
Procedure, shortened: (§3)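 Female NSG mice, 8-12 weeks old, implanted s.c. with lymphoma cells. Once tumors were palpable, mice received a single tail-vein i.v. dose (5 or 10 mg/kg) of compound dissolved in PBS. Mice were euthanized 24 h later. Tumors were excised, filtered through 45 µm nylon mesh and lysed, then proteins were analysed by immunoblotting.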

Maver1 [8] = assay: Antitumor activity against human Maver1 cells xenografted in NSG mouse assessed as inhibition of tumor growth at 9 mg/kg measured on day 13 by caliper method; assay type: functional, organism-based
Procedure, shortened: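 MAVER-1 cells implanted s.c. in NSG mice. Groups: vehicle n=6, 9 mg/kg n=8, venetoclax 20 mg/kg n=8, combination n=10. Tumors measured daily by caliper in two perpendicular dimensions. Mean volumes ±SD tracked from therapy start (day 1).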

Homo sapiens [9] = species on record: Homo sapiens; assay: Induction of apoptosis in human UPF1H cells assessed as reduction in XIAP expression at 12.5 to 100 nM after 24 hrs by immunoblot analysis; assay type: functional, cell-based; procedure, shortened: as §2
Maver1 [10] = assay: Induction of apoptosis in human Maver1 cells assessed as reduction in MCL1 expression at 1.5 to 12.5 nM after 24 hrs by immunoblot analysis; assay type: functional, cell-based; procedure, shortened: as §2
Mus musculus [11] = assay: Ex vivo antitumor activity against human UPF1H cells xenografted NSG mouse assessed as down regulation of MCL1 expression at 5 to 10 mg/kg, iv measured after 24 hrs by immunoblotting analysis; assay type: functional, organism-based; procedure, shortened: as §3
Mus musculus [12] = assay: Ex vivo antitumor activity against human Mino cells xenografted NSG mouse decrease in phosphorylation of Rb at […] residue at 5 to 10 mg/kg, iv measured after 24 hrs by immunoblotting analysis; assay type: functional, organism-based; procedure, shortened: as §3
Mus musculus [13] = assay: Ex vivo antitumor activity against human UPF1H cells xenografted NSG mouse decrease in phosphorylation of RNA polymerase 2 C-terminal domain at Ser 5 residue at 5 to 10 mg/kg, iv measured after 24 hrs by immunoblotting analysis; assay type: functional, organism-based; procedure, shortened: as §3

- IC50 [1]: 603 nM
- Activity [2]: 18%
- IC50 [3]: 525 nM
- GI50 (K562): 36 nM
- IC50 (K562): 36 nM
- GI50 (HeLa): 21.6 nM
- IC50 (HeLa): 17 nM
- inhibition [6]: Tde
Structure (SMILES): CC(C)c1n[nH]c2c(NCc3ccc(-c4ccccn4)cc3)nc(SCCN)nc12
- GI50 [4]: 10 nM
- IC50 [4]: 10 nM
- Activity (Homo sapiens [5]): Active
- Activity (Mus musculus [7]): Active
- TGI (Maver1 [8]): Active
- Activity (Homo sapiens [9]): Active
- Activity (Maver1 [10]): Active
- Activity (Mus musculus [11]): Active
- Activity (Mus musculus [12]): Active
- Activity (Mus musculus [13]): Active
